Measured values taken from ChEMBL document CHEMBL4325893, “Synthesis and antibacterial profiles of targeted triclosan derivatives” (2019).

Key:
Klebsiella pneumoniae [1] = experiment: Antibacterial activity against Klebsiella pneumoniae ATCC 13883 after 18 hrs; type: functional; settings: ATCC 13883, 18 h
Summary of the method: (§1)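 Broth microdilution in Nutrient Broth No. 2; stocks in ethanol diluted to 0.01–128 µg/ml (triclosan) or 0.25–256 µg/ml (glycosides). Overnight 37 °C NB2 cultures diluted 1 in 10^4 in saline and added to the dilutions. Incubation at 37 °C with agitation, OD read every 15 min; MIC is the lowest concentration preventing any OD rise after 18 h.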

Staphylococcus aureus [2] = experiment: Antibacterial activity against Staphylococcus aureus NCTC 13758 after 18 hrs; type: functional; settings: NCTC 13758, 18 h; summary of the method: as §1
Proteus mirabilis = experiment: Antibacterial activity against Proteus mirabilis ATCC 12453 after 18 hrs; type: functional; settings: ATCC 12453, 18 h; summary of the method: as §1
[3] = Antibacterial activity against Salmonella enterica subspecies enterica serotype Infantis OCC 2133 after 18 hrs; type: functional, Salmonella enterica subsp. enterica serovar Infantis; settings: OCC 2133, 18 h; summary of the method: as §1
[4] = Antibacterial activity against Salmonella enterica subspecies enterica serotype Nottingham NCTC 7832 after 18 hrs; type: functional, Salmonella enterica subsp. enterica serovar Nottingham; settings: NCTC 7832, 18 h; summary of the method: as §1
Citrobacter freundii = experiment: Antibacterial activity against Citrobacter freundii 8090 after 18 hrs; type: functional; settings: Citrobacter freundii, 8090, 18 h; summary of the method: as §1
[5] = Antibacterial activity against Salmonella enterica subspecies enterica serotype Arizonae OCC 706 after 18 hrs; type: functional, Salmonella enterica subsp. enterica serovar Arizonae; settings: OCC 706, 18 h; summary of the method: as §1
Enterococcus faecalis [6] = experiment: Antibacterial activity against Enterococcus faecalis ATCC 29212 after 18 hrs; type: functional; settings: ATCC 29212, 18 h; summary of the method: as §1
Escherichia coli [7] = experiment: Antibacterial activity against Escherichia coli 700728 after 18 hrs; type: functional; settings: Escherichia coli, 700728, 18 h; summary of the method: as §1
Escherichia coli [8] = experiment: Antibacterial activity against Escherichia coli ATCC 11775 after 18 hrs; type: functional; summary of the method: as §1
Staphylococcus aureus [9] = experiment: Antibacterial activity against Staphylococcus aureus ATCC 29213 after 18 hrs; type: functional; settings: ATCC 29213, 18 h; summary of the method: as §1
Enterococcus faecalis [10] = experiment: Antibacterial activity against Enterococcus faecalis ATCC 33186 after 18 hrs; type: functional; settings: ATCC 33186, 18 h; summary of the method: as §1
Cronobacter sakazakii = experiment: Antibacterial activity against Cronobacter sakazakii 29544 after 18 hrs; type: functional; settings: Cronobacter sakazakii, 29544, 18 h; summary of the method: as §1
Escherichia hermannii = experiment: Antibacterial activity against Escherichia hermannii 33650 after 18 hrs; type: functional; settings: Atlantibacter hermannii, 33650, 18 h; summary of the method: as §1
Klebsiella aerogenes = experiment: Antibacterial activity against Enterobacter aerogenes ATCC 13048 after 18 hrs; type: functional; settings: ATCC 13048, 18 h; summary of the method: as §1
Klebsiella pneumoniae [11] = experiment: Antibacterial activity against Klebsiella pneumoniae ATCC 10031 after 18 hrs; type: functional; settings: ATCC 10031, 18 h; summary of the method: as §1
Proteus vulgaris = experiment: Antibacterial activity against Proteus vulgaris OCC 195 after 18 hrs; type: functional; settings: OCC 195, 18 h; summary of the method: as §1
Enterococcus faecium = experiment: Antibacterial activity against Enterococcus faecium ATCC 19434 after 18 hrs; type: functional; settings: ATCC 19434, 18 h; summary of the method: as §1
Salmonella typhimurium = experiment: Antibacterial activity against Salmonella enterica subspecies enterica serotype typhimurium ATCC 14028 after 18 hrs; type: functional, Salmonella enterica subsp. enterica serovar Typhimurium; settings: ATCC 14028, 18 h; summary of the method: as §1
[12] = Antibacterial activity against Salmonella enterica subspecies enterica serotype Dublin OCC 627 after 18 hrs; type: functional, Salmonella enterica subsp. enterica serovar Dublin; settings: OCC 627, 18 h; summary of the method: as §1
Streptococcus pyogenes = experiment: Antibacterial activity against Streptococcus pyogenes ATCC 19615 after 18 hrs; type: functional; settings: ATCC 19615, 18 h
Summary of the method: (§2)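 Broth microdilution in Nutrient Broth No. 2. Ethanol stocks were diluted in broth to 0.01–128 µg/ml for triclosan and 0.25–256 µg/ml for glycosides. Overnight 37°C NB2 cultures were diluted 1 in 10^4 in saline and added to the wells. Plates were incubated at 37°C with OD read every 15 min after agitation. MIC was the lowest concentration giving no OD increase at 18 h.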

Staphylococcus aureus [13] = experiment: Antibacterial activity against Staphylococcus aureus ATCC 6538P after 18 hrs; type: functional; summary of the method: as §1
Escherichia coli [14] = experiment: Antibacterial activity against Escherichia coli ATCC 8739 after 18 hrs; type: functional; settings: ATCC 8739, 18 h; summary of the method: as §1
Escherichia coli [15] = experiment: Antibacterial activity against Escherichia coli ATCC 25922 after 18 hrs; type: functional; settings: ATCC 25922, 18 h; summary of the method: as §1
Staphylococcus aureus [16] = experiment: Antibacterial activity against Staphylococcus aureus OCC 106 after 18 hrs; type: functional; settings: OCC 106, 18 h; summary of the method: as §1
[17] = test system: Staphylococcus epidermidis; experiment: Antibacterial activity against Staphylococcus epidermidis 155 after 18 hrs; type: functional; settings: Staphylococcus epidermidis, 155, 18 h; summary of the method: as §1
Streptococcus agalactiae = experiment: Antibacterial activity against Streptococcus agalactiae OCC 182 after 18 hrs; type: functional; settings: OCC 182, 18 h; summary of the method: as §2
[18] = Antibacterial activity against Salmonella enterica subspecies enterica serotype Virchow NCTC 5742 after 18 hrs; type: functional, Salmonella enterica subsp. enterica serovar Virchow; settings: NCTC 5742, 18 h; summary of the method: as §1
Staphylococcus aureus [19] = experiment: Antibacterial activity against Staphylococcus aureus ATCC 25923 after 18 hrs; type: functional; settings: ATCC 25923, 18 h; summary of the method: as §1

Measured: MIC

O[C@@H]1[C@H](Oc2cc(Cl)ccc2Oc2ccc(Cl)cc2Cl)OC[C@@H](O)[C@H]1O
64 µg/mL: Citrobacter freundii
32 µg/mL: Proteus mirabilis | Escherichia hermannii | Streptococcus pyogenes
4 to 8 µg/mL: Staphylococcus aureus [2] | Staphylococcus aureus [9] | Staphylococcus aureus [13] | Staphylococcus aureus [16] | Staphylococcus aureus [19]
128 µg/mL: Cronobacter sakazakii | Klebsiella aerogenes | Proteus vulgaris | Streptococcus agalactiae
8 to 16 µg/mL: [17]
4 µg/mL: Klebsiella pneumoniae [1] | Klebsiella pneumoniae [11]
8 to 32 µg/mL: Escherichia coli [7] | Escherichia coli [8] | Escherichia coli [14] | Escherichia coli [15]
256 µg/mL: Enterococcus faecalis [6] | Enterococcus faecalis [10] | Enterococcus faecium
32 to 64 µg/mL: all other assays above
